Experimental data published in ChEMBL document CHEMBL1155293 (Eur J Med Chem, 2009).
Values belong to the compound of their own block, whether it stands above or below them. Activity calls are given as the source filed them.

What was measured:
[1] = tested on: Mus musculus; test: Antinociceptive activity in Swiss mouse by inhibition of acetic acid-induced abdominal constriction at 10 mg/kg, ip after 20 mins; assay type: functional; conditions: Abdomen, route intraperitoneal
Procedure, shortened: (§1)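 Male Swiss mice (25–30 g) were pretreated i.p. 30 min before i.p. acetic acid (0.6%): 10 mg/kg for screening, or 3, 6 and 10 mg/kg for dose-response. Controls received vehicle (0.9% NaCl and Tween 80, 10 ml/kg i.p.). Abdominal constrictions plus stretching were counted cumulatively over 20 min at 23 ± 2 °C. Inhibition is relative to controls; ID50 by linear regression.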

[2] = Lipophilicity, log P of the compound; assay type: physicochemical; conditions: octanol/water
[3] = tested on: Mus musculus; test: Antinociceptive activity in po dosed Swiss mouse by inhibition of acetic acid-induced abdominal constriction; assay type: functional; conditions: Abdomen, read-out: ID50 (the source's name)
Procedure, shortened: (§2)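 Oral dosing of male Swiss mice (25–30 g) at 100, 250 and 500 mg/kg, 30 min before i.p. acetic acid (0.6%). Vehicle was Tween 80 in 0.9% NaCl. Abdominal constrictions with stretching were counted cumulatively for 20 min at 23 ± 2 °C. Inhibition is relative to vehicle controls; mean ± SEM of six values.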

[4] = tested on: Mus musculus; test: Antinociceptive activity in Swiss mouse by inhibition of acetic acid-induced abdominal constriction at 500 mg/kg, po after 20 mins; assay type: functional, Abdomen; design: scale not given: the % may be the effect or the level left; procedure, shortened: as §2
[5] = tested on: Mus musculus; test: Antinociceptive activity in Swiss mouse by inhibition of acetic acid-induced abdominal constriction at 250 mg/kg, po after 20 mins; assay type: functional, Abdomen; design: scale not given: the % may be the effect or the level left; procedure, shortened: as §2
[6] = tested on: Mus musculus; test: Antinociceptive activity in Swiss mouse assessed as reduction in response latency at 10 mg/kg, ip after 30 mins by hot plate method; assay type: functional, organism-based; design: dose 10 mg/kg
Procedure, shortened: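 Mice received saline, morphine 10 mg/kg s.c., or test compound 10 mg/kg i.p. 30 min before testing on a hot plate at 56 ± 1 °C. Latency to hindpaw licking, paw shaking or jumping was recorded. Mice with baseline latency above 20 s were excluded; cut-off was 30 s. Mean ± SEM of six values.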

[7] = tested on: Mus musculus; test: Antinociceptive activity against formalin-induced pain in Swiss mouse assessed as reduction of time spent in paw licking and biting at 10 mg/kg, ip after 0 to 5 mins; assay type: functional; design: scale not given: the % may be the effect or the level left; conditions: route intraperitoneal
Procedure, shortened: (§3)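 Swiss mice, 6–8 per group, housed at 22 ± 2 °C on a 12 h light/dark cycle. Compound given i.p. at 6, 10 or 30 mg/kg in Tween 80/0.9% NaCl vehicle (Tween ≤5%) before intraplantar formalin. Licking was scored for the first phase (0–5 min) and second phase (15–30 min). Mean ± SEM of six values; ID50 by linear regression with 95% confidence limits.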

[8] = tested on: Mus musculus; test: Antinociceptive activity in ip dosed Swiss mouse by inhibition of formalin induced pain after 15 to 30 mins; assay type: functional; conditions: read-out: ID50 (the source's name); procedure, shortened: as §3
[9] = tested on: Mus musculus; test: Antinociceptive activity in Swiss mouse by inhibition of acetic acid-induced abdominal constriction at 100 mg/kg, po after 20 mins; assay type: functional, Abdomen; design: scale not given: the % may be the effect or the level left; procedure, shortened: as §2
[10] = tested on: Mus musculus; test: Antinociceptive activity against capsaicin-induced neurogenic pain in ip dosed Swiss mouse by reduction of paw licking response; assay type: functional
Procedure, shortened: (§4)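 Capsaicin dissolved in absolute ethanol (final ≤5%), injected intraplantarly. Test compound given i.p. at 10, 30 and 60 mg/kg, 30 min before capsaicin, in Tween 80 plus 0.9% NaCl. Time spent licking the injected paw was timed over 5 min. Data are mean ± SEM; ID50 from linear regression as geometric mean with 95% confidence limits. ANOVA with Newman–Keuls test.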

[11] = tested on: Mus musculus; test: Antinociceptive activity against formalin-induced pain in ip dosed Swiss mouse assessed as reduction of time spent in paw licking; assay type: functional; conditions: for ED50: read-out: ID50 (the source's name); procedure, shortened: as §3
[12] = tested on: Mus musculus; test: Antinociceptive activity against capsaicin-induced neurogenic pain in Swiss mouse by reduction of paw licking response at 30 mg/kg, ip; assay type: functional; design: scale not given: the % may be the effect or the level left; conditions: route intraperitoneal; procedure, shortened: as §4
[13] = tested on: Mus musculus; test: Antinociceptive activity against glutamate-induced pain in Swiss mouse assessed as reduction in time spent on paw licking and biting at 30 mg/kg, ip; assay type: functional; design: scale not given: the % may be the effect or the level left; conditions: route intraperitoneal
Procedure, shortened: (§5)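 Dosing was i.p. at 10, 30 or 60 mg/kg, 30 min before intraplantar glutamate (30 µmol/paw) into the right hindpaw. Time spent licking or biting the injected paw was timed from 0 to 15 min. Mean ± SEM of six values; ID50 from linear regression as geometric mean with 95% confidence limits. ANOVA with Newman–Keuls test.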

[14] = tested on: Mus musculus; test: Antinociceptive activity in ip dosed Swiss mouse by inhibition of acetic acid-induced abdominal constriction after 20 mins; assay type: functional; conditions: Abdomen, read-out: ID50 (the source's name); procedure, shortened: as §1
[15] = tested on: Mus musculus; test: Antinociceptive activity in ip dosed Swiss mouse by inhibition of formalin induced pain after 0 to 5 mins; assay type: functional; conditions: read-out: ID50 (the source's name); procedure, shortened: as §3
[16] = tested on: Mus musculus; test: Antinociceptive activity against formalin-induced pain in Swiss mouse assessed as reduction of time spent in paw licking and biting at 10 mg/kg, ip after 15 to 30 mins; assay type: functional; design: scale not given: the % may be the effect or the level left; conditions: route intraperitoneal; procedure, shortened: as §3
[17] = tested on: Mus musculus; test: Antinociceptive activity against formalin-induced pain in Swiss mouse assessed as reduction of time spent in paw licking and biting at 30 mg/kg, ip after 15 to 30 mins; assay type: functional; design: scale not given: the % may be the effect or the level left; conditions: route intraperitoneal; procedure, shortened: as §3
[18] = tested on: Mus musculus; test: Antinociceptive activity against glutamate-induced pain in ip dosed Swiss mouse assessed as reduction in time spent on paw licking and biting; assay type: functional; procedure, shortened: as §5
[19] = tested on: Mus musculus; test: Antinociceptive activity against glutamate-induced pain in Swiss mouse assessed as reduction in time spent on paw licking and biting at 60 mg/kg, ip; assay type: functional; design: scale not given: the % may be the effect or the level left; conditions: route intraperitoneal; procedure, shortened: as §5
[20] = tested on: Mus musculus; test: Antinociceptive activity against glutamate-induced pain in Swiss mouse assessed as reduction in time spent on paw licking and biting at 10 mg/kg, ip; assay type: functional; design: scale not given: the % may be the effect or the level left; conditions: route intraperitoneal; procedure, shortened: as §5
[21] = tested on: Mus musculus; test: Antinociceptive activity against capsaicin-induced neurogenic pain in Swiss mouse by reduction of paw licking response at 60 mg/kg, ip; assay type: functional; design: scale not given: the % may be the effect or the level left; conditions: route intraperitoneal; procedure, shortened: as §4
[22] = tested on: Mus musculus; test: Antinociceptive activity against formalin-induced pain in Swiss mouse assessed as reduction of time spent in paw licking and biting at 30 mg/kg, ip after 0 to 5 mins; assay type: functional; design: scale not given: the % may be the effect or the level left; conditions: route intraperitoneal; procedure, shortened: as §3
[23] = read-out: ID50 (the source's name)

SMILES: CC(C)OC(=O)/C=C/c1ccc(O)c(O)c1
inhibition in vivo at 10 mg/kg [1]: 31%
logP [2]: 2.3

SMILES: CCCCCCCCCCCCOC(=O)/C=C/c1ccc(O)c(O)c1
ED50 [3]: ≥ 500 mg/kg
Activity [4]: 45.7%
Activity [5]: 32.4%
inhibition in vivo at 10 mg/kg [1]: 78.8%
Activity [6]: inactive
Activity [7]: 20.7%
ED50 [8]: 23.8 mg/kg
Activity [9]: 22.2%
Activity [10]: Dose-dependent effect
ED50 [10, 23]: 46.6 mg/kg
Activity [11]: Dose-dependent effect
Activity [12]: 36.9%
Activity [13]: 46.3%
ED50 [14]: 5.25 mg/kg
ED50 [15]: 26.2 mg/kg
Activity [16]: 34.4%
Activity [17]: 56.8%
Activity [18]: Dose-dependent effect
ED50 [18, 23]: 38.4 mg/kg
Activity [19]: 65.2%
Activity [20]: 25.6%
Activity [21]: 58.6%
Activity [22]: 56.2%
logP [2]: 7.04

SMILES: CC(C)COC(=O)/C=C/c1ccc(O)c(O)c1
inhibition in vivo at 10 mg/kg [1]: 52%
logP [2]: 2.68

SMILES: O=C(/C=C/c1ccc(O)c(O)c1)OCCc1ccccc1 [CAFFEIC ACID PHENETHYL ESTER]
inhibition in vivo at 10 mg/kg [1]: 27.5%
logP [2]: 3.36

SMILES: O=C(O)/C=C/c1ccc(O)c(O)c1 [CAFFEIC ACID]
inhibition in vivo at 10 mg/kg [1]: 34.6%

SMILES: COC(=O)/C=C/c1ccc(O)c(O)c1 [METHYLCAFFEATE]
inhibition in vivo at 10 mg/kg [1]: 54.5%
logP [2]: 1.56

SMILES: CC(=O)Nc1ccc(O)cc1 [ACETAMINOPHEN]
inhibition in vivo at 10 mg/kg [1]: 38%
ED50 [11]: 120 µmol/kg
ED50 [14]: 133 µmol/kg
logP [2]: 1.43

SMILES: O=C(/C=C/c1ccc(O)c(O)c1)OCc1ccccc1 [BENZYL CAFFEATE]
inhibition in vivo at 10 mg/kg [1]: 8.8%
logP [2]: 3.15

More lines, main results first:

logP [2]: 1.93
SMILES: CCOC(=O)/C=C/c1ccc(O)c(O)c1 [ETHYL CAFFEATE]
inhibition in vivo at 10 mg/kg [1]: 58.1%

logP [2]: 2.99
SMILES: CCCCOC(=O)/C=C/c1ccc(O)c(O)c1 [BUTYL CAFFEATE]
inhibition in vivo at 10 mg/kg [1]: 45%

logP [2]: 5.02
SMILES: CCCCCCCCOC(=O)/C=C/c1ccc(O)c(O)c1
inhibition in vivo at 10 mg/kg [1]: 46.2%

logP [2]: 3.21
SMILES: CC(C)CCOC(=O)/C=C/c1ccc(O)c(O)c1
inhibition in vivo at 10 mg/kg [1]: 75.8%

logP [2]: 0.68
SMILES: CC(=O)Oc1ccccc1C(=O)O [ASPIRIN]
inhibition in vivo at 10 mg/kg [1]: 35%
ED50 [11]: 123 µmol/kg
ED50 [14]: 125 µmol/kg
